# Published values gathered from unrelated publications.
# Each line is one published result; the experiments were not run side by side.
# Target: Mitogen-activated protein kinase 13 (MAPK13, Homo sapiens, UniProt O15264)
# Residues used in one study (O15264 1-365): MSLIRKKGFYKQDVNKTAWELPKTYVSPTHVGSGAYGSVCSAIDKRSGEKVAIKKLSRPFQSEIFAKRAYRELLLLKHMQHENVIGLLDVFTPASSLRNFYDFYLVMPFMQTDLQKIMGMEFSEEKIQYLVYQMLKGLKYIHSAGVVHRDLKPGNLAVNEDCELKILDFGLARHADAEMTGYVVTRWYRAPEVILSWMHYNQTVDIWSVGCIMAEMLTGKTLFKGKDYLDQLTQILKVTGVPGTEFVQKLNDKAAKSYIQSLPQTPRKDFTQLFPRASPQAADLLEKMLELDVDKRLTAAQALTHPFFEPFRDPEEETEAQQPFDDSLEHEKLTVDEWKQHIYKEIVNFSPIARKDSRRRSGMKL
SMILES,assay,conditions,endpoint,result
Cc1nc(C2CCN(C(=O)c3ccc(OC(F)(F)F)cc3N)CC2)c2ncc(N3CCN(C)CC3)cc2n1,"cell-free assay, competition with immobilised ligand",1 µM,remaining binding,100%
CN(C)C1CCN(CC#Cc2nn(C3CCCC3)c3nc(NCc4ccccc4)ncc23)C1 (centres unmarked),"enzyme activity, inhibitor, FRET",10 µM,inhibition,2%
CCCS(=O)(=O)Nc1ccc(F)c(C(=O)c2c[nH]c3ncc(-c4ccc(Cl)cc4)cc23)c1F,"enzyme activity, inhibitor",1 µM,inhibition,< 10%
CCCOc1ccc(OC)c(F)c1C(=O)c1ccc(C(=O)N[C@@H]2CNC[C@H]2NC(=O)c2ccc3[nH]ncc3c2)cc1,"enzyme activity, inhibitor",10 µM,remaining activity,93%
Cc1nc(Cc2cccc(C(F)(F)F)c2)sc1-c1ccc(C(N)=O)nc1,"cell-free assay, competition with immobilised ligand",1 µM,remaining binding,99%
Oc1cccc(-c2nc(N3CCOCC3)c3oc4ncccc4c3n2)c1,"enzyme activity, inhibitor",10 µM,remaining activity,84%
CNC(=O)Nc1ccc2c(c1)[C@@]1(CC2)OC(=O)N(CC(=O)N(Cc2ccc(F)cc2)[C@@H](C)C(F)(F)F)C1=O,"cell-free assay, competition with immobilised ligand",1 µM,remaining binding,97%
Cc1ccc(NC(=O)c2ccc(CN3CCN(C)CC3)cc2)cc1Nc1nc(-c2cccnc2)cs1,cell-free assay,0.5 µM,remaining signal,101%
CC1(C)NC(=O)c2[nH]c3c(Cl)c(Cl)ccc3c2C1C#N (centres unmarked),"thermal stability, DSF",10 µM,ΔTm,0.9 °C
CC(C)(C)c1nc2c(s1)c1nc(N)ncc1c1ccc(NS(=O)(=O)c3c(F)cccc3F)c(F)c12,"enzyme activity, inhibitor, radiometric",1 µM,remaining activity,91%
COc1cc2c(Nc3ccc(Br)cc3F)ncnc2cc1OCC1CCN(C)CC1,cell-free assay,0.5 µM,remaining signal,95.5%
Cn1c(=O)n(-c2ccc(C(C)(C)C#N)cc2)c2c3cc(-c4cnc5ccccc5c4)ccc3ncc21,"enzyme activity, inhibitor",10 µM,remaining activity,100%
N#CCCc1ccc2c(c1)-c1[nH]c3ccc([N+](=O)[O-])cc3c1CC(=O)N2,cell-free assay,0.5 µM,remaining signal,98.2%
CCN1CCC2(CC1)NC(=O)c1c(c3ccc(Cl)c(Cl)c3n1C)C2C#N (racemic),"thermal stability, DSF",10 µM,ΔTm,0.6 °C
Cc1ccc(Nc2nccc(N(C)c3ccc4c(C)n(C)nc4c3)n2)cc1S(N)(=O)=O,"enzyme activity, inhibitor",10 µM,inhibition,0%
CN1CC(Oc2cnc(C#N)cc2-c2ccn3nc(NC(=O)C4CC4)cc3c2)C1,"enzyme activity, inhibitor",1 µM,inhibition,-1%
Cn1c2c(c3ccc(Cl)c(Cl)c31)C(C#N)C1(CCOCC1)NC2=O (centres unmarked),"thermal stability, DSF",10 µM,ΔTm,0.4 °C
CCC(=O)N[C@@H]1CC[C@H](C(=O)N(C)c2ccc(-c3nc4ccccc4o3)cc2)C1,"cell-free assay, competition with immobilised ligand",1 µM,remaining binding,100%
CNC(=O)c1cc(Oc2ccc(NC(=O)Nc3ccc(Cl)c(C(F)(F)F)c3)cc2)ccn1,"enzyme activity, inhibitor",10 µM,inhibition,56%
Cc1noc([C@H]2C[C@@H](c3ccc(C(F)(F)F)cc3)CN(C(=O)N3CCS(=O)(=O)C3)C2)n1,"cell-free assay, competition with immobilised ligand",1 µM,remaining binding,100%
COc1cc(Cl)c(C(=O)N[C@@H](CN[C@H]2CC[C@@H](N)CC2)Cc2ccc(C#N)cc2)cc1-c1ccc(CN[C@H](C)c2ccc(C)cc2)o1,"enzyme activity, inhibitor",1 µM,remaining activity,101%
Nc1ncnc2occ(-c3ccc(NC(=O)Nc4cc(C(F)(F)F)ccc4F)cc3)c12,"cell-free assay, inhibitor",20 µM,remaining signal,0.4%
O=C(NCc1ncc(C(F)(F)F)cc1Cl)c1ccc2c(c1)C1(CCS(=O)(=O)CC1)[C@H](C1CC1)N2S(=O)(=O)c1ccc(F)cc1,"cell-free assay, competition with immobilised ligand",1 µM,remaining binding,99%
Nc1nc(Nc2ccccc2)sc1C(=O)c1c(F)cccc1F,"enzyme activity, inhibitor",10 µM,remaining activity,62%
COc1cc(Nc2cnc(C#N)c(O[C@H](C)CN(C)C)n2)ncc1-c1cnn(C)c1,"enzyme activity, inhibitor, radiometric",1 µM,remaining activity,87%
O=C(Nc1cnn(-c2csc(C(=O)NC3COC3)c2)c1)Nc1ccccc1Cl,"enzyme activity, inhibitor",5 µM,remaining activity,122%
Cn1c2c(Cl)c(Cl)ccc2c2cc(N)[nH]c(=O)c21,"thermal stability, DSF",10 µM,ΔTm,0.5 °C
COc1cc2ncnc(Nc3ccc(Oc4ccccc4)c(C)c3C)c2cc1OC,"enzyme activity, inhibitor",1 µM,inhibition,2%
Cc1cnc(NC2CCOCC2)nc1-n1cnc(C(=O)NC(CN)c2cc(F)cc(Cl)c2)c1 (centres unmarked),"enzyme activity, inhibitor, radiometric",1 µM,remaining activity,28%
CNCc1ccccc1-c1csc([C@H](C)Nc2nc(C)nc3cc(OC)c(OC)cc23)c1,"cell-free assay, competition with immobilised ligand",1 µM,remaining binding,100%
Nc1nc(NC2CCCCC2)sc1C(=O)c1ccccc1,"enzyme activity, inhibitor",10 µM,remaining activity,67%
N#Cc1ccc(Nc2ccc3[nH]c(=O)[nH]c3c2)c(Cl)c1,"cell-free assay, competition with immobilised ligand",1 µM,remaining binding,100%
Cc1ccc(NC(=O)c2ccc(C)c(C(F)(F)F)c2)cc1C#Cc1nn(C2CCC(O)CC2)c2ncnc(N)c12 (centres unmarked),cell-free assay,10 µM,remaining signal,80%
CN1CCC2(CC1)NC(=O)c1c(c3ccc(Cl)c(Cl)c3n1C)C2C#N (racemic),"thermal stability, DSF",10 µM,ΔTm,0.4 °C
CCN(CC)CCNC(=O)c1c(C)[nH]c(/C=C2\C(=O)Nc3ccc(F)cc32)c1C,"enzyme activity, inhibitor",0.3 µM,inhibition,-17%
